The term IC50 denotes the point on the concentration scale where inhibition reaches its midpoint.

Test [1] has as its target T1, Sodium-dependent dopamine transporter (Rattus norvegicus, UniProt P23977). The test can be described thus: Inhibition of [3H]dopamine uptake into rat striatal synaptosomes. It counts as functional, subcellular, Brain. Put shortly:
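[3H]Dopamine uptake run at 33 °C, in a buffer whose ion concentrations differ from those of the binding assays.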

Test [2] deals with T1, Sodium-dependent dopamine transporter. The test can be described thus: Displacement of [3H]WIN-35428 from Dopamine transporter of rat caudate putamen. It counts as tissue-based. Put shortly:
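Radioligand displacement binding to brain DAT, incubated at 0 °C.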
Background: Displacement assays read how much labelled ligand stays bound in the presence of the test substance.

The target in test [3] is Sodium-dependent serotonin transporter (Rattus norvegicus, UniProt P31652). The test is described as follows: Displacement of [3H]paroxetine from Serotonin transporter of rat caudate putamen. It counts as tissue-based.
Chain of Sodium-dependent serotonin transporter (P31652 whole entry): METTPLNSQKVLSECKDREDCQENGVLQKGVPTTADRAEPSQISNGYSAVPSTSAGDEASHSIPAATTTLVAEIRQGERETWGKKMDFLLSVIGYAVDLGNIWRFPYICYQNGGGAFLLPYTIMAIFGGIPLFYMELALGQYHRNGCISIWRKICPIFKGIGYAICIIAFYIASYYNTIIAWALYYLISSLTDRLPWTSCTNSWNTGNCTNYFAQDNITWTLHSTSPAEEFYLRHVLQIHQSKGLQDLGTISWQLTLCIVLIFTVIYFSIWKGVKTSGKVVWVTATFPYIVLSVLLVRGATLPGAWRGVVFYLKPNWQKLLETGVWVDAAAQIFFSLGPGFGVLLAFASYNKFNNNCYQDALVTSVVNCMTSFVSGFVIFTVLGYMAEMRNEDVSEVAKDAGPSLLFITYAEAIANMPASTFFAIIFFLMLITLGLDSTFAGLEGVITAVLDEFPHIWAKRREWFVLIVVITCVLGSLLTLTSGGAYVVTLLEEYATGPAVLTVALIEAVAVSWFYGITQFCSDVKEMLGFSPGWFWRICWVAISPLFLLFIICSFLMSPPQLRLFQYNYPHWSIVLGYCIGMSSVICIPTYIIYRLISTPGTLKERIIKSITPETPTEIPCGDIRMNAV

T1 sequence (P23977 whole entry): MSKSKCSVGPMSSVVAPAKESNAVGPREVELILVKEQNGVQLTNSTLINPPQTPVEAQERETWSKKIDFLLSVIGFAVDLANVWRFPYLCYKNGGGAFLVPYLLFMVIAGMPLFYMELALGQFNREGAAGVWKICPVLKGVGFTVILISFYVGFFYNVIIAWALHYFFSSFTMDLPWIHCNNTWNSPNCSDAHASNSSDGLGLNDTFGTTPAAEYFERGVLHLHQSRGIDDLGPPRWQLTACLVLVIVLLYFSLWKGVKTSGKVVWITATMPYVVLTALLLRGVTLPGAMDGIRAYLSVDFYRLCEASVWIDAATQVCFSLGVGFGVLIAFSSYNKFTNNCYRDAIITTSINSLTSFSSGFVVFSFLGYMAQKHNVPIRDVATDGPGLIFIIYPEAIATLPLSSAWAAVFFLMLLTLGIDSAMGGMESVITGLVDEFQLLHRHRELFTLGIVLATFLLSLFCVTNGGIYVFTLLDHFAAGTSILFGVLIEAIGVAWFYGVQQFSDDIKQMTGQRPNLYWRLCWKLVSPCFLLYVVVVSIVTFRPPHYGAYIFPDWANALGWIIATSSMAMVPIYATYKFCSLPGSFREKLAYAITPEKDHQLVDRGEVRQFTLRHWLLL

With `CO[C@H]1CC2C[C@H](OC(c3ccccc3)c3ccccc3)CC1N2C` (stereo partly specified), the IC50 was 0.139 µM in test [1], 0.276 µM in test [2] and above 100 µM in test [3].

For the compound `COCO[C@@H]1CC2C[C@H](OC(c3ccc(F)cc3)c3ccc(F)cc3)CC1N2C` (stereo partly specified), the IC50 in test [1] came out at 0.491 µM; in test [2], 2.5 µM; in test [3], 3.5 µM.

For `CO[C@@H]1CC2C[C@H](OC(c3ccc(F)cc3)c3ccc(F)cc3)CC1N2C` (stereo partly specified), the IC50 in test [1] was determined as 0.0124 µM; in test [2] it was 0.01 µM; in test [3], 0.28 µM.

For the compound `CN1C2C[C@H](OC(c3ccc(F)cc3)c3ccc(F)cc3)CC1[C@@H](O)C2` (stereo partly specified), the IC50 in test [1] is 0.0081 µM; in test [2], 0.012 µM; in test [3], 11 µM.

`CN1C2CCCC1[C@@H](OC(c1ccc(F)cc1)c1ccc(F)cc1)C2` (stereo partly specified): the IC50 in test [1] was 0.199 µM; in test [2] it was 1.13 µM; in test [3], above 2 µM.

For the compound `COCO[C@H]1CC2C[C@H](OC(c3ccccc3)c3ccccc3)CC1N2C` (stereo partly specified), the IC50 in test [1] is 1.08 µM; in test [2], 4.5 µM; in test [3], above 100 µM.

Consider `CN1C2CCCC1[C@H](OC(c1ccc(F)cc1)c1ccc(F)cc1)C2` (stereo partly specified), for which the IC50 in test [1] was 0.347 µM; in test [2], 0.9 µM; in test [3], above 100 µM.

For `COCO[C@H]1CC2C[C@H](OC(c3ccccc3)c3ccc(Cl)cc3)CC1N2C` (stereo partly specified), the IC50 was 0.194 µM in test [1], 0.4 µM in test [2] and above 100 µM in test [3].

Consider `CN1C2C[C@H](OC(c3ccccc3)c3ccccc3)CC1[C@@H](O)C2` (stereo partly specified), for which the IC50 in test [1] is 0.149 µM; in test [2], 1.3 µM; in test [3], above 100 µM.

Consider `COCO[C@H]1CC2C[C@H](OC(c3ccc(F)cc3)c3ccc(F)cc3)CC1N2C` (stereo partly specified), for which the IC50 is 0.0797 µM in test [1], 0.34 µM in test [2] and above 100 µM in test [3].

In the case of `CO[C@H]1CC2C[C@H](OC(c3ccccc3)c3ccc(Cl)cc3)CC1N2C` (stereo partly specified), the IC50 in test [1] is 0.179 µM; in test [2], 0.032 µM; in test [3], above 100 µM.

Take `CN1C2C[C@H](OC(c3ccc(F)cc3)c3ccc(F)cc3)CC1[C@H](O)C2` (stereo partly specified): the values for the IC50 in test [1], in test [2] and in test [3] were 0.162 µM, 0.14 µM and above 100 µM, respectively.

For `CO[C@@H]1CC2CC(OC(c3ccccc3)c3ccc(Cl)cc3)CC1N2C` (single isomer, unassigned), the values for the IC50 in test [1], in test [2] and in test [3] were 0.519 µM, 0.75 µM and above 100 µM, respectively.

With `CO[C@H]1CC2C[C@H](OC(c3ccc(F)cc3)c3ccc(F)cc3)CC1N2C` (stereo partly specified), the IC50 in test [1] was 0.104 µM; in test [2], 0.025 µM; in test [3], above 100 µM.

In the case of `CO[C@@H]1CC2CC(OC(c3ccccc3)c3ccccc3)CC1N2C` (single isomer, unassigned), the half-maximal inhibitory concentration (IC50) is 0.24 µM in test [1], 0.975 µM in test [2] and above 100 µM in test [3].

As for `CN1C2C[C@H](OC(c3ccccc3)c3ccc(Cl)cc3)CC1[C@@H](O)C2` (stereo partly specified), the figures for the IC50 in test [1], in test [2] and in test [3] were 0.0391 µM, 0.6 µM and above 100 µM, respectively.

In the case of `CO[C@@H]1CC2CC(OC(c3ccc(F)cc3)c3ccc(F)cc3)CC1N2C` (single isomer, unassigned), the results for the IC50 in test [1], in test [2] and in test [3] were 0.165 µM, 0.095 µM and above 0.01 µM, respectively.

For the origin of these results see ChEMBL document CHEMBL1144420 (J Med Chem, 2005).
